ChEMBL document CHEMBL1681731, “Synthesis, in vitro anti-inflammatory and cytotoxic evaluation, and mechanism of action studies of 1-benzoyl-β-carboline and 1-benzoyl-3-carboxy-β-carboline derivatives” (Bioorg Med Chem, 2011)
Calls of active or inactive are those of the source. The rule behind the calls is not given here.

Columns and labels:
[1] = system: KB; assay: Cytotoxicity activity against human KB cells assessed as growth inhibition at 10 ug/ml after 72 hrs sulforhodamine B assay; type: functional
Summary of the method: (§1)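 Cells kept in RPMI-1640/10% FBS with antibiotics at 37 °C, 5% CO2. Trypsinized cells seeded and given compound from DMSO-diluted stock. Incubated 72 h, then fixed with 10% TCA. Stained 10 min with 0.4% sulforhodamine B in 1% HOAc, washed, dye dissolved in 10 mM Trizma. A515 read; growth relative to net protein increase of controls.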

[2] = system: A549; assay: Cytotoxicity activity against human A549 cells assessed as growth inhibition at 10 ug/ml after 72 hrs sulforhodamine B assay; type: functional; details: A549, 72 h; summary of the method: as §1
[3] = system: DU-145; assay: Cytotoxicity activity against human DU145 cells assessed as growth inhibition at 10 ug/ml after 72 hrs sulforhodamine B assay; type: functional; details: DU-145, 72 h; summary of the method: as §1
[4] = Cytotoxicity activity against human KBVIN cells assessed as growth inhibition at 10 ug/ml after 72 hrs sulforhodamine B assay; type: functional; summary of the method: as §1
[5] = Antiinflammatory activity against human neutrophil assessed as inhibition of N-formyl-l-methionyl phenylalanine/cytochalasin B-induced superoxide anion generation by spectrophotometry; type: functional, cell-based
Summary of the method: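 Ferricytochrome c (0.5 mg/mL) reduction, SOD-inhibitable, with 1 mM Ca2+. Neutrophils (6 × 10^5 cells/mL) equilibrated 2 min at 37 °C, then drug or 0.1% DMSO for 5 min. Cytochalasin B 1 µg/mL preincubation, then 100 nM FMLP for 3 min. A550 monitored continuously with stirring. IC50 computed; mean ± SEM, n = 3.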

[6] = Antiinflammatory activity against human neutrophil assessed as inhibition of N-formyl-l-methionyl phenylalanine/cytochalasin B-induced elastase release; type: functional, cell-based
Summary of the method: (§2)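 Neutrophils (6 × 10^5/mL) supplemented with 100 µM MeO-Suc-Ala-Ala-Pro-Val-p-nitroanilide, equilibrated 2 min at 37 °C, then given drug or 0.1% DMSO vehicle for 5 min. Activated with 100 nM FMLP plus 0.5 µg/mL cytochalasin B. Absorbance at 405 nm followed continuously. Release expressed as percent of drug-free activated control. IC50 computed; mean ± SEM, n = 3.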

[7] = Antiinflammatory activity against mouse […] cells assessed as inhibition of lipopolysaccharide/interferon-gamma induced nitric oxide production; type: functional, cell-based; details: Mus musculus; read-out: EC50
Summary of the method: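 RAW 264.7 cells in DMEM/10% FCS, passages 9–20. Nitrite induced by LPS (1 µg/mL) plus IFN-γ (50 U/mL) for 18 h with or without compound. Griess reagent (1% sulfanilamide, 0.1% naphthylenediamine in 5% H3PO4) read at OD550. EC50 calculated.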

[8] = species: Mus musculus; assay: (§3) Cytotoxicity against mouse […] cells by MTT assay; type: functional
Summary of the method: (§4)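 Viability of RAW 264.7 cells taken as mitochondrial reduction of MTT to formazan. Formazan read at OD550.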

[9] = system: RAW264.7; assay: Antiinflammatory activity against mouse RAW264.7 cells assessed as reduction of lipopolysaccharide/interferon-gamma induced PGE2 production at 1 uM by EIA; type: functional
Summary of the method: (§5)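 RAW 264.7 macrophages (passages 9–20) stimulated with LPS/IFN-γ; compound tested at 1, 3 and 10 µM. Supernatant PGE2 measured by competitive EIA: anti-PGE2 antibody plus peroxidase-PGE2 tracer, 1 h RT; TMB/H2O2 30 min; H2SO4 stop; A450. Results given as % inhibition.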

[10] = system: RAW264.7; assay: Antiinflammatory activity against mouse RAW264.7 cells assessed as reduction of lipopolysaccharide/interferon-gamma induced PGE2 production at 3 uM after 18 hrs; type: functional; details: RAW264.7, 18 h; summary of the method: as §5
[11] = system: RAW264.7; assay: Antiinflammatory activity against mouse RAW264.7 cells assessed as reduction of lipopolysaccharide/interferon-gamma induced PGE2 production at 10 uM after 18 hrs; type: functional; details: RAW264.7, 18 h; summary of the method: as §5
[12] = system: RAW264.7; assay: Inhibition of lipopolysaccharide/interferon gamma-induced COX2 expression in mouse RAW264.7 cells by Western blot analysis; type: functional, cell-based
Summary of the method: (§6)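 RAW 264.7 cells lysed in ice-cold RIPA buffer (25 mM Tris–HCl pH 7.2, SDS, Triton, deoxycholate, protease/phosphatase inhibitors). Protein assayed, run on 7.5% SDS-PAGE and transferred to nitrocellulose. Probed for iNOS or COX2 with HRP-anti-IgG secondary, detected by ECL. Blot re-probed for α-tubulin.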

[13] = system: RAW264.7; assay: Inhibition of lipopolysaccharide/interferon gamma-induced iNOS expression in mouse RAW264.7 cells by Western blot analysis; type: functional, cell-based; summary of the method: as §6
[14] = Therapeutic index, ratio of CC50 for mouse […] cells to EC50 for inhibition of lipopolysaccharide/interferon-gamma induced nitric oxide production in mouse […] cells; type: cell-based; details: read-out: TI
[15] = as §3; type: functional; summary of the method: as §4
[16] = system: Neutrophil; assay: Antiinflammatory activity against human neutrophil assessed as inhibition of N-formyl-l-methionyl phenylalanine-induced phosphorylation of JNK by Western blot analysis; type: functional, cell-based
Summary of the method: (§7)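 Neutrophils given drug for 5 min at 37 °C, then FMLP (0.1 µM) for 0.5 min. Stopped on ice and centrifuged at 4 °C. Pellets lysed in HEPES pH 7.4 Triton buffer with phosphatase and protease inhibitors; 14,000 g 20 min spin. Lysate proteins run on 12% SDS-PAGE, immunoblotted, detected by ECL.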

[17] = system: Neutrophil; assay: Antiinflammatory activity against human neutrophil assessed as inhibition of N-formyl-l-methionyl phenylalanine-induced phosphorylation of AKT by Western blot analysis; type: functional, cell-based; summary of the method: as §7
[18] = system: Radical scavenging activity; assay: Antioxidant activity assessed as residual DPPH radical scavenging activity; type: functional
[19] = Antiinflammatory activity against cytochalasin B pretreated human neutrophil assessed as inhibition of elastase release; type: functional; summary of the method: as §2

Row | Compound | IC50 [5] [µM] | IC50 [6] [µM] | EC50 [7] [µM] | GI50 [1] [µM] | GI50 [2] [µM] | GI50 [3] [µM] | GI50 [4] [µM] | CC50 [8] | inhibition at 1 µM [9] [%] | inhibition at 3 µM [10] [%] | inhibition at 10 µM [11] [%] | Activity [12] | Activity [13] | selectivity ratio [14] | CC50 [15] [µM] | inhibition [16] | inhibition [17] | Activity [18] | INH [19] [µM]
1 | CC(=O)c1nccc2c1[nH]c1ccccc12 | 5.03 | > 30 | 6.65 | > 40 | > 40 | > 40 | > 40 | Non-toxic | 0 | 0 | 59 | – | – | – | – | – | – | – | –
2 | O=C(O)c1cc2c([nH]c3ccccc32)c(C(=O)c2cccc(Br)c2)n1 | 2.05 | 2.78 | 0.57 | > 40 | > 40 | > 40 | > 40 | – | 100 | 100 | – | Active | Active | 51 | 29.4 | Active | Active | inactive | –
3 | O=C(O)c1cc2c([nH]c3ccccc32)c(C(=O)c2ccc([N+](=O)[O-])cc2)n1 | 6.65 | 6.21 | 2.94 | > 40 | > 40 | > 40 | > 40 | – | 0 | 92 | 100 | – | – | 5 | 15 | – | – | inactive | –
4 | O=C(O)c1cc2c([nH]c3ccccc32)c(C(=O)c2ccccc2[N+](=O)[O-])n1 | 17.6 | 13.2 | 2.88 | > 40 | > 40 | > 40 | > 40 | – | 0 | 97 | 100 | – | – | 4 | 12.8 | – | – | inactive | –
5 | Cc1ccc(C(O)c2nccc3c2[nH]c2ccccc23)cc1 (stereo not given) | > 30 | > 30 | 4.94 | 20.6 | 26.6 | 13.8 | 9.29 | Non-toxic | 15 | 29 | – | – | – | > 100 | – | – | – | – | –
6 | COc1cccc(C(=O)c2nccc3c2[nH]c2ccccc23)c1 | > 30 | – | 2.96 | > 40 | > 40 | > 40 | > 40 | – | 0 | 71 | 98 | – | – | 6 | 16.3 | – | – | – | 13.2
7 | O=C(O)c1cc2c([nH]c3ccccc32)c(C(=O)c2ccccc2)n1 | 17.7 | 13.4 | 3.65 | > 40 | > 40 | > 40 | > 40 | – | 0 | 12 | 90 | – | – | 155 | 564 | – | – | inactive | –
8 | Cc1ccc(C(=O)c2nc(C(=O)O)cc3c2[nH]c2ccccc23)cc1 | 6.27 | 3.13 | 0.5 | > 40 | > 40 | > 40 | > 40 | – | 100 | 100 | – | – | – | 35 | 17.7 | – | – | inactive | –

More lines, main results first:

Row | IC50 [5] [µM] | IC50 [6] [µM] | EC50 [7] [µM] | Compound | GI50 [1] [µM] | GI50 [2] [µM] | GI50 [3] [µM] | GI50 [4] [µM] | CC50 [8] | inhibition at 1 µM [9] [%] | inhibition at 3 µM [10] [%] | inhibition at 10 µM [11] [%] | Activity [12] | Activity [13] | selectivity ratio [14] | CC50 [15] [µM] | inhibition [16] | inhibition [17] | Activity [18] | INH [19] [µM]
9 | > 30 | > 30 | 0.25 | CC(=O)c1nc(C(=O)O)cc2c1[nH]c1ccccc12 | > 40 | > 40 | > 40 | > 40 | Non-toxic | 0 | 0 | 0 | – | – | – | – | – | – | – | –
10 | 5.36 | 14.8 | 2.58 | Cc1ccccc1C(=O)c1nc(C(=O)O)cc2c1[nH]c1ccccc12 | > 40 | > 40 | > 40 | > 40 | – | 0 | 82 | 100 | – | – | > 2000 | – | – | – | inactive | –
11 | > 30 | > 30 | 0.2 | Cc1cccc(C(=O)c2nccc3c2[nH]c2ccccc23)c1 | > 40 | > 40 | > 40 | > 40 | – | 97 | 100 | – | Active | Active | 120 | 23.7 | – | – | – | –
12 | 5.33 | 3.07 | 6.96 | O=C(O)c1cc2c([nH]c3ccccc32)c(C(=O)c2ccccc2Br)n1 | > 40 | > 40 | > 40 | > 40 | – | 0 | 78 | 96 | – | – | 75 | 524 | – | – | inactive | –
